Reference: ChEMBL document CHEMBL3045276, “Synthesis and biological activity of some novel trifluoromethyl-substituted 1,2,4-triazole and bis(1,2,4-triazole) Mannich bases containing piperazine rings” (2010)

Legend:
Format in all cases: functional
Echinochloa crus-galli [1] = experiment: Herbicidal activity against Echinochloa crus-galli (barnyard grass) assessed as inhibition of seedling growth at 10 ug/mL at 28 degC
Outline: (§1)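 Ten barnyardgrass seeds placed in cup over glass beads and filter paper holding 5 mL aqueous test solution (emulsified if needed); germinated 65 h at 28 ± 1 °C under light. Mean above-ground seedling height per cup measured; inhibition percentage derived.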

Corynespora cassiicola = experiment: Fungicidal activity against Corynespora cassiicola in cucumber plant two seed leaves stage assessed as control efficacy from disease indices at 500 ug/mL at 18 to 30 degC and above 80%RH relative to control; conditions: read-out: GI
Outline: (§2)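 Cucumber seeds germinated (soaked 2 h in water at 50 °C, kept moist 24 h at 28 °C) and grown in 1:1 vermiculite/peat; two-seed-leaf plants sprayed at 500 μg/mL, then inoculated 2 h later by spraying conidial (C. cassiicola, A. citrullina, P. cubensis), bacterial (P. syringae) or mycelial (S. sclerotiorum) suspension. Held 18-30 °C, >80% RH; four repeats; control efficacy = (CK−PT)/CK×100 from disease indices once untreated plants fully symptomatic.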

Ascochyta = experiment: Fungicidal activity against Ascochyta […] in cucumber plant two seed leaves stage assessed as control efficacy from disease indices at 500 ug/mL at 18 to 30 degC and above 80%RH relative to control; conditions: read-out: GI; outline: as §2
[2] = tested on: Pseudomonas amygdali pv. lachrymans; experiment: Fungicidal activity against Pseudomonas syringae pv. lachrymans in cucumber plant two seed leaves stage assessed as control efficacy from disease indices at 500 ug/mL at 18 to 30 degC and above 80%RH relative to control; conditions: read-out: GI; outline: as §2
Sclerotinia sclerotiorum = experiment: Fungicidal activity against Sclerotinia sclerotiorum in cucumber plant two seed leaves stage assessed as control efficacy from disease indices at 500 ug/mL at 18 to 30 degC and above 80%RH relative to control; conditions: read-out: GI; outline: as §2
Echinochloa crus-galli [3] = experiment: Herbicidal activity against Echinochloa crus-galli (barnyard grass) assessed as inhibition of seedling growth at 100 ug/mL at 28 degC; outline: as §1
[4] = tested on: Pseudoperonospora cubensis; experiment: Fungicidal activity against Pseudoperonospora cubensis in cucumber plant two seed leaves stage assessed as control efficacy from disease indices at 500 ug/mL at 18 to 30 degC and above 80%RH relative to control; conditions: read-out: GI; outline: as §2
[5] = tested on: Brassica rapa subsp. oleifera; experiment: Herbicidal activity against Brassica rapa subsp. oleifera assessed as inhibition of root growth at 10 ug/mL at 28 degC
Outline: (§3)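 Rape seeds soaked 4 h in distilled water, then 15 per 6 cm dish on filter paper wetted with 2 mL aqueous test solution (emulsified if needed); germinated 65 h at 28 ± 1 °C in darkness. Mean length of 10 roots per dish measured; percentage inhibition calculated against distilled-water check.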

[6] = tested on: Brassica rapa subsp. oleifera; experiment: Herbicidal activity against Brassica rapa subsp. oleifera assessed as inhibition of root growth at 100 ug/mL at 28 degC; outline: as §3

| SMILES | inhibition at 10 µg/mL (Echinochloa crus-galli [1]) [%] | inhibition of growth at 500 µg/mL (Corynespora cassiicola) [%] | inhibition of growth at 500 µg/mL (Ascochyta) [%] | inhibition of growth at 500 µg/mL [2] [%] | inhibition of growth at 500 µg/mL (Sclerotinia sclerotiorum) [%] | inhibition at 100 µg/mL (Echinochloa crus-galli [3]) [%] | inhibition of growth at 500 µg/mL [4] [%] | inhibition at 10 µg/mL [5] [%] | inhibition at 100 µg/mL [6] [%] |
| --- | --- | --- | --- | --- | --- | --- | --- | --- | --- |
| FC(F)(F)c1nn(CN2CCN(Cn3nc(C(F)(F)F)n(/N=C/c4ccccc4)c3=S)CC2)c(=S)n1/N=C/c1ccccc1 | 16.2 | 70.9 | 25.6 | 56.4 | 67.6 | 25.1 | 78.9 | 0 | 35.1 |
| Fc1ccccc1/C=N/n1c(C(F)(F)F)nn(CN2CCN(Cn3nc(C(F)(F)F)n(/N=C/c4ccccc4F)c3=S)CC2)c1=S | 10.7 | 84.7 | 86.5 | 6.8 | 25.9 | 26.6 | 79.9 | 0 | 4.3 |
| COc1ccc(/C=N/n2c(C(F)(F)F)nn(CN3CCN(Cn4nc(C(F)(F)F)n(/N=C/c5ccc(OC)cc5)c4=S)CC3)c2=S)cc1 | 5.5 | 44.1 | 89.7 | 55.6 | 62 | 25.5 | 84.5 | 0 | 29.5 |
| Cc1ccc(/C=N/n2c(C(F)(F)F)nn(CN3CCN(Cn4nc(C(F)(F)F)n(/N=C/c5ccc(C)c(C)c5)c4=S)CC3)c2=S)cc1C | 1.5 | 67.4 | 26 | 36.7 | 32.7 | 28 | 78.7 | 0 | 27.4 |
| Cc1ccnc(N2CCN(Cn3nc(C(F)(F)F)n(/N=C/c4ccccc4F)c3=S)CC2)n1 | 0 | -5.3 | 57.8 | 62.3 | 52.2 | 8 | 75.5 | 0 | 24.4 |
| COc1ccc(/C=N/n2c(C(F)(F)F)nn(CN3CCN(c4nccc(C)n4)CC3)c2=S)cc1 | 15.3 | 52.8 | 67.7 | 30.6 | 50.9 | 34.3 | 72.5 | 0 | 30.3 |
| Cc1ccnc(N2CCN(Cn3nc(C(F)(F)F)n(/N=C/c4ccc(C)c(C)c4)c3=S)CC2)n1 | 0 | 38.7 | 70 | 22 | 51.9 | 27.8 | 69.5 | 0 | 11.2 |
| Cc1ccnc(N2CCN(Cn3nc(C(F)(F)F)n(/N=C/c4ccc(Cl)cc4)c3=S)CC2)n1 | 10.2 | 71.1 | 61.3 | 21.1 | 70.3 | 96.7 | 91.2 | 0 | 68.6 |
| Cc1ccnc(N2CCN(Cn3nc(C(F)(F)F)n(/N=C/c4ccccc4[N+](=O)[O-])c3=S)CC2)n1 | 11.5 | 73.8 | 44.3 | 44.5 | 32.8 | 33.9 | 76.8 | 0 | 0 |
| Cc1cc(C)nc(N2CCN(Cn3nc(C(F)(F)F)n(/N=C/c4ccccc4)c3=S)CC2)n1 | 0 | 22.1 | 61.5 | 55 | 48 | 9.8 | 74.1 | 36.9 | 71.1 |
| Cc1cc(C)nc(N2CCN(Cn3nc(C(F)(F)F)n(/N=C/c4ccccc4F)c3=S)CC2)n1 | 17.1 | 78.7 | 83.5 | 56.1 | 72 | 33.2 | 79.2 | 67.1 | 72.4 |
| COc1ccc(/C=N/n2c(C(F)(F)F)nn(CN3CCN(c4nc(C)cc(C)n4)CC3)c2=S)cc1 | 0 | 83.7 | 87.6 | 50.3 | 62.6 | 29.5 | 87.3 | 30.6 | 67.7 |
| Cc1cc(C)nc(N2CCN(Cn3nc(C(F)(F)F)n(/N=C/c4ccc(C)c(C)c4)c3=S)CC2)n1 | 0 | 85.9 | 82.9 | 59.5 | 48.9 | 8.7 | 67.8 | 6 | 20.5 |
| Cc1cc(C)nc(N2CCN(Cn3nc(C(F)(F)F)n(/N=C/c4ccc(Cl)cc4)c3=S)CC2)n1 | 12.3 | 94.4 | 62.8 | 61.5 | 38 | 36.6 | 91.6 | 9.5 | 88.5 |
| Cc1cc(C)nc(N2CCN(Cn3nc(C(F)(F)F)n(/N=C/c4ccccc4[N+](=O)[O-])c3=S)CC2)n1 | 0 | 87.8 | 88.4 | 46.5 | 39.3 | 10.2 | 77.2 | 0 | 11.2 |
| COc1nc(C)nc(NC(=O)NS(=O)(=O)c2ccccc2Cl)n1 [CHLORSULFURON] | 8.2 | – | – | – | – | 29.9 | – | 76 | 80.4 |
| COc1ccc(C(=CC(=O)N2CCOCC2)c2ccc(Cl)cc2)cc1OC [DIMETHOMORPH] | – | 95.3 | 98.4 | 14 | 98.4 | – | 83.8 | – | – |
| CC(C)NC(=O)N1CC(=O)N(c2cc(Cl)cc(Cl)c2)C1=O [IPRODIONE] | – | 53.5 | 98.4 | 38.5 | 97.8 | – | 55.9 | – | – |
| COC(=O)NC(=S)Nc1ccccc1NC(=S)NC(=O)OC [THIOPHANATE METHYL] | – | 78.8 | 100 | 54.2 | 83.4 | – | 68.7 | – | – |
